Reference: ChEMBL document CHEMBL4118202, “Chiral analogues of (+)-cyclazosin as potent α1B-adrenoceptor selective antagonist” (Bioorg Med Chem, 2018)

Columns and labels:
Homo sapiens [1] = organism: Homo sapiens; assay: Selectivity ratio of compound effect for displacement of [3H]prazosin from human alpha1B adrenergic receptor expressed in CHO cell membranes to compound effect for displacement of [3H]prazosin from human alpha1A adrenergic receptor expressed in CHO cell membranes
Summary of the method: (§1)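 Ratio taken as the antilog of the difference between pKi values from [3H]prazosin displacement at human α1 subtypes expressed in CHO membranes.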

Rattus norvegicus [2] = organism: Rattus norvegicus; assay: Selectivity ratio of compound effect for antagonism of alpha1B adrenergic receptor in Wistar rat spleen to compound effect for antagonism of alpha1A adrenergic receptor in Wistar rat prostatic rat vas deferens
Summary of the method: (§2)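 Ratio taken as the antilog of the difference between rat tissue pA2 or pKB values for the two subtypes (vas deferens α1A, spleen α1B, aorta α1D organ-bath antagonism).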

Homo sapiens [3] = organism: Homo sapiens; assay: Selectivity ratio of compound effect for displacement of [3H]prazosin from human alpha1B adrenergic receptor expressed in CHO cell membranes to compound effect for displacement of [3H]prazosin from human alpha1D adrenergic receptor expressed in CHO cell membranes; summary of the method: as §1
[4] = molecular target: T1, Alpha-1A adrenergic receptor (Homo sapiens, UniProt P35348); assay: Displacement of [3H]prazosin from human alpha1A adrenergic receptor expressed in CHO cell membranes after 30 mins by rapid filtration method
T1 sequence (P35348 whole entry): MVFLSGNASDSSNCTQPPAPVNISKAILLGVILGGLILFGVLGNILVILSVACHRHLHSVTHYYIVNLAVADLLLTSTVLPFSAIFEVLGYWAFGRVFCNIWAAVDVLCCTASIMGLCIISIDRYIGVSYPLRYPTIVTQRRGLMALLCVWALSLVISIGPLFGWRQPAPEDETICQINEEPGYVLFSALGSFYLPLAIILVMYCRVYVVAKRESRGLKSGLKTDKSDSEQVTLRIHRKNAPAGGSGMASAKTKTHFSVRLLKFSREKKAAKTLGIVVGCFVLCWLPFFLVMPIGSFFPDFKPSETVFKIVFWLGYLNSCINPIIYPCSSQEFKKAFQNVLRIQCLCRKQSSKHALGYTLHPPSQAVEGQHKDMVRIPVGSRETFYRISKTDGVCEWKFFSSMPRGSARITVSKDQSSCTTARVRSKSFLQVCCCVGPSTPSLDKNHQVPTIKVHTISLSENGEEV
Summary of the method: (§3)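 Membranes (30 μg protein) from CHO cells stably transfected with the human α1a, α1b or α1d receptor. Incubated 30 min at 25 °C in 50 mM Tris-HCl pH 7.4 with 0.1–0.4 nM [3H]prazosin and competitor 1 pM–10 μM. Nonspecific binding defined by 10 μM phentolamine. Stopped by rapid filtration through PEI-treated filters. IC50 converted to Ki by Cheng-Prusoff; pKi from 2–3 experiments in triplicate.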

Rattus norvegicus [5] = organism: Rattus norvegicus; assay: Selectivity ratio of compound effect for antagonism of alpha1D adrenergic receptor in Wistar rat thoracic aorta to compound effect for antagonism of alpha1A adrenergic receptor in Wistar rat prostatic rat vas deferens; summary of the method: as §2
Rattus norvegicus [6] = organism: Rattus norvegicus; assay: Selectivity ratio of compound effect for antagonism of alpha1B adrenergic receptor in Wistar rat spleen to compound effect for antagonism of alpha1D adrenergic receptor in Wistar rat thoracic aorta; summary of the method: as §2
[7] = molecular target: T2, Alpha-1D adrenergic receptor (Homo sapiens, UniProt P25100); assay: Displacement of [3H]prazosin from human alpha1D adrenergic receptor expressed in CHO cell membranes after 30 mins by rapid filtration method; summary of the method: as §3
T2 sequence (P25100 whole entry): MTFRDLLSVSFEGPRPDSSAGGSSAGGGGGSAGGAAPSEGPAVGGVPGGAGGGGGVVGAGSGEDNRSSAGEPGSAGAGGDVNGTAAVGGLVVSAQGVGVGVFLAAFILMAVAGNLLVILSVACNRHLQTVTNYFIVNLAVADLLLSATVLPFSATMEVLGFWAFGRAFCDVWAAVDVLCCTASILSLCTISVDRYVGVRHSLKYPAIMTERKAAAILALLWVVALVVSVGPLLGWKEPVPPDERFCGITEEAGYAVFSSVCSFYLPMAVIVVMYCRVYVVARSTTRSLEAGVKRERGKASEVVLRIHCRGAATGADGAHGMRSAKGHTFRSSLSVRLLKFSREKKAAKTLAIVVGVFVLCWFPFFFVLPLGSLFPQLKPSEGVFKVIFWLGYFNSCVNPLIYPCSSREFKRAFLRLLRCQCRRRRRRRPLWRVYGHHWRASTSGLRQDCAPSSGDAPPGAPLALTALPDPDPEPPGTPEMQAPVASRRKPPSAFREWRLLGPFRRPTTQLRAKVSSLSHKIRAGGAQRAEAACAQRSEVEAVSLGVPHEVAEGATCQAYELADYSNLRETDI

[8] = molecular target: T3, Alpha-1B adrenergic receptor (Rattus norvegicus) (UniProt P15823); assay: Antagonist activity at alpha1B adrenergic receptor in Wistar rat spleen assessed as inhibition of phenylephrine-induced contraction incubated for 30 mins in presence of beta-adrenoceptor blocker propranolol hydrochloride; format: functional
T3 sequence (whole entry): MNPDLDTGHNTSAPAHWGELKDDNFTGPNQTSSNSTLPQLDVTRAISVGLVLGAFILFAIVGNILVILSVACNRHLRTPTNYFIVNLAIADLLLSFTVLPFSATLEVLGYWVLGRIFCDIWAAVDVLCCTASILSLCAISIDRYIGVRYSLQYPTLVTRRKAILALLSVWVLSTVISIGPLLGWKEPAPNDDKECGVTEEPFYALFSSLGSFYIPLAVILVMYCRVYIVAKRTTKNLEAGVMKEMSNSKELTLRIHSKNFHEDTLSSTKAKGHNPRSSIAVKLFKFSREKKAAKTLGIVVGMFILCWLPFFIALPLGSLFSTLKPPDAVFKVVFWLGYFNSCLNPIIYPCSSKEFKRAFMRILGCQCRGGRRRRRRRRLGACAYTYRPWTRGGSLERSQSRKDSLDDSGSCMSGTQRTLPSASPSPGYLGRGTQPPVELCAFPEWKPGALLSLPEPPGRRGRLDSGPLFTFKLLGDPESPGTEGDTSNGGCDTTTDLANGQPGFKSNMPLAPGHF
Summary of the method: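 Spleen bisected longitudinally into strips in Krebs with propranolol 4 μM, held at 1 g and equilibrated 2 h. Two isometric cumulative phenylephrine curves, each followed by 30 min washing. Third curve after 30 min vehicle or antagonist. Potency as pA2 (Schild) or pKB at one concentration (van Rossum). Responses as % of control maximum; n ≥ 4.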

Selectivity ratio (Rattus norvegicus [2])	Ki [4] [nM]	Selectivity ratio (Rattus norvegicus [5])	Selectivity ratio (Rattus norvegicus [6])	Ki [7] [nM]	pKb [8]	SMILES	Selectivity ratio (Homo sapiens [1])	Selectivity ratio (Homo sapiens [3])
0.8	0.871	3	0.3	0.389	–	COc1cc2nc(N3CCN(C(=O)COc4c(OC)cccc4C(C)C)[C@H]4CCCC[C@H]43)nc(N)c2cc1OC	6	3
457	5.5	3	141	3.98	8.77	COc1cc2nc(N3CCN(C(=O)OCc4ccccc4)[C@H]4CCCC[C@H]43)nc(N)c2cc1OC	14	11
1	1.86	1	1	0.0631	7.17	CCCN(CCC)c1nc(N2CCN(C(=O)c3ccco3)[C@@H]3CCCC[C@@H]32)nc2cc(OC)c(OC)cc12	15	0.5
1000	224	2	562	105	–	COc1cc2nc(N3CCN(C(C)=O)[C@H]4CCCC[C@H]43)nc(N)c2cc1OC	25	12
12	6.61	0.5	26	6.17	8.26	COc1cc2nc(N3CCN(C(=O)C(C)(C)C)[C@H]4CCCC[C@H]43)nc(N)c2cc1OC	9	8
30	17	2	15	2.24	8.05	COc1cc2nc(N3CCN(C(=O)Cc4ccc5ccccc5c4)[C@H]4CCCC[C@H]43)nc(N)c2cc1OC	14	2
93	22.4	2	44	5.13	7.86	CCCN(CCC)c1nc(N2CCN(C(=O)c3ccco3)[C@H]3CCCC[C@H]32)nc2cc(OC)c(OC)cc12	74	17
9	0.501	31	0.3	0.0398	–	COc1cc2nc(N3CCN(C(=O)OCc4ccccc4)[C@@H]4CCCC[C@@H]43)nc(N)c2cc1OC	3	0.2
9	5.75	0.6	15	3.72	7.99	CCCCCC(=O)N1CCN(c2nc(N)c3cc(OC)c(OC)cc3n2)[C@@H]2CCCC[C@@H]21	6	4
72	9.12	20	4	0.151	–	COc1cc2nc(N3CCN(C(C)=O)[C@@H]4CCCC[C@@H]43)nc(N)c2cc1OC	12	0.2
81	–	3	32	–	8.61	COc1cc2nc(N3CCN(C(=O)C4COc5ccccc5O4)[C@H]4CCCC[C@H]43)nc(N)c2cc1OC (single isomer, unassigned; (-)) [CYCLODOXAZOSIN]	–	–
